Results: ChEMBL document CHEMBL5678815 (Clin Cancer Res, 2017)
The source made the active and inactive calls. No cut-off for these calls is given here.

Legend:
[1] = biological target: Tyrosine-protein kinase Tec (Homo sapiens) (UniProt P42680); assay: Inhibition of human TEC at < 100 nM by ATP-Competition Binding Assay
[2] = biological target: Casein kinase I isoform gamma-2 (Homo sapiens) (UniProt P78368); assay: Inhibition of human CSNK1G2 assessed as remaining activity at 1 uM by ATP-competition binding assay relative to control
How it was run: (§1)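 KINOMEscan ATP-site-dependent competition binding panel of 395 human kinases, with compound tested at 1 μM. Binding is reported as remaining signal relative to control.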

[3] = system: Mast/stem cell growth factor receptor Kit (Homo sapiens), P10721 [L576P]; assay: Inhibition of human KIT L576P mutant assessed as remaining activity at 1 uM by ATP-competition binding assay relative to control
How it was run: (§2)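 Single-point profiling at 1μM in an ATP-site-dependent competition binding assay across a panel of 395 human kinases, including mutant forms. The read-out is kinase binding signal in the presence of test agent, expressed as inhibition relative to the control signal. This screen assessed noncovalent binding interactions.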

[4] = biological target: Serine/threonine-protein kinase 35 (Homo sapiens) (UniProt Q8TDR2); assay: Inhibition of human STK35 assessed as remaining activity at 1 uM by ATP-competition binding assay relative to control
How it was run: (§3)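 Single-concentration (1 μM) screen in an ATP-site-dependent competition binding assay (KINOMEscan, outsourced) covering 395 human kinases, mutants included. Non-covalent binding was read as the remaining signal relative to the control signal.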

[5] = biological target: Tyrosine-protein kinase Fes/Fps (Homo sapiens) (UniProt P07332); assay: Inhibition of human FES assessed as remaining activity at 1 uM by ATP-competition binding assay relative to control; how it was run: as §2
[6] = biological target: Calcium/calmodulin-dependent protein kinase type 1D (Homo sapiens) (UniProt Q8IU85); assay: Inhibition of human CAMK1D assessed as remaining activity at 1 uM by ATP-competition binding assay relative to control; how it was run: as §1
[7] = biological target: Serine/threonine-protein kinase 17B (Homo sapiens) (UniProt O94768); assay: Inhibition of human DRAK2 assessed as remaining activity at 1 uM by ATP-competition binding assay relative to control; how it was run: as §1
[8] = biological target: Tyrosine-protein kinase CSK (Homo sapiens) (UniProt P41240); assay: Inhibition of human CSK assessed as remaining activity at 1 uM by ATP-competition binding assay relative to control; how it was run: as §1
[9] = biological target: Mast/stem cell growth factor receptor Kit (Homo sapiens) (UniProt P10721); assay: Inhibition of human KIT assessed as remaining activity at 1 uM by ATP-competition binding assay relative to control; how it was run: as §2
[10] = biological target: Dual specificity protein kinase CLK1 (Homo sapiens) (UniProt P49759); assay: Inhibition of human CLK1 assessed as remaining activity at 1 uM by ATP-competition binding assay relative to control; how it was run: as §1
[11] = system: Mast/stem cell growth factor receptor Kit (Homo sapiens), P10721 [D816V]; assay: Inhibition of human KIT D816V mutant assessed as remaining activity at 1 uM by ATP-competition binding assay relative to control; how it was run: as §2
[12] = biological target: Atypical kinase COQ8B, mitochondrial (Homo sapiens) (UniProt Q96D53); assay: Inhibition of human ADCK4 assessed as remaining activity at 1 uM by ATP-competition binding assay relative to control; how it was run: as §1
[13] = biological target: Serine/threonine-protein kinase PAK 6 (Homo sapiens) (UniProt Q9NQU5); assay: Inhibition of human PAK6 assessed as remaining activity at 1 uM by ATP-competition binding assay relative to control; how it was run: as §2
[14] = system: Mast/stem cell growth factor receptor Kit (Homo sapiens), P10721 [V559D,T670I]; assay: Inhibition of human KIT V559D/T670I mutant assessed as remaining activity at 1 uM by ATP-competition binding assay relative to control; how it was run: as §2
[15] = biological target: Mitogen-activated protein kinase kinase kinase 11 (Homo sapiens) (UniProt Q16584); assay: Inhibition of human MLK3 assessed as remaining activity at 1 uM by ATP-competition binding assay relative to control; how it was run: as §2
[16] = biological target: RAC-alpha serine/threonine-protein kinase (Homo sapiens) (UniProt P31749); assay: Inhibition of human AKT1 assessed as remaining activity at 1 uM by ATP-competition binding assay relative to control; how it was run: as §1
[17] = biological target: Maternal embryonic leucine zipper kinase (Homo sapiens) (UniProt Q14680); assay: Inhibition of human MELK assessed as remaining activity at 1 uM by ATP-competition binding assay relative to control; how it was run: as §2
[18] = biological target: Myosin light chain kinase (Homo sapiens) (UniProt Q32MK0); assay: Inhibition of human MLCK assessed as remaining activity at 1 uM by ATP-competition binding assay relative to control; how it was run: as §2
[19] = biological target: Protein-tyrosine kinase 6 (Homo sapiens) (UniProt Q13882); assay: Inhibition of human BRK assessed as remaining activity at 1 uM by ATP-competition binding assay relative to control; how it was run: as §1
[20] = biological target: Serine/threonine-protein kinase PAK 3 (Homo sapiens) (UniProt O75914); assay: Inhibition of human PAK3 assessed as remaining activity at 1 uM by ATP-competition binding assay relative to control; how it was run: as §2
[21] = biological target: Serine/threonine-protein kinase MAK (Homo sapiens) (UniProt P20794); assay: Inhibition of human MAK assessed as remaining activity at 1 uM by ATP-competition binding assay relative to control; how it was run: as §2
[22] = biological target: Dual specificity tyrosine-phosphorylation-regulated kinase 1B (Homo sapiens) (UniProt Q9Y463); assay: Inhibition of human DYRK1B assessed as remaining activity at 1 uM by ATP-competition binding assay relative to control; how it was run: as §1
[23] = system: Serine/threonine-protein kinase B-raf (Homo sapiens), P15056 [V600E]; assay: Inhibition of human BRAF V600E mutant assessed as remaining activity at 1 uM by ATP-competition binding assay relative to control; how it was run: as §1
[24] = biological target: Receptor tyrosine-protein kinase erbB-2 (Homo sapiens) (UniProt P04626); assay: Inhibition of human ERBB2 assessed as remaining activity at 1 uM by ATP-competition binding assay relative to control; how it was run: as §2
[25] = biological target: Serine/threonine-protein kinase TNNI3K (Homo sapiens) (UniProt Q59H18); assay: Inhibition of human TNNI3K assessed as remaining activity at 1 uM by ATP-competition binding assay relative to control; how it was run: as §3
[26] = biological target: Serine/threonine-protein kinase 26 (Homo sapiens) (UniProt Q9P289); assay: Inhibition of human MST4 assessed as remaining activity at 1 uM by ATP-competition binding assay relative to control; how it was run: as §2
[27] = biological target: Calcium/calmodulin-dependent protein kinase type IV (Homo sapiens) (UniProt Q16566); assay: Inhibition of human CAMK4 assessed as remaining activity at 1 uM by ATP-competition binding assay relative to control; how it was run: as §1
[28] = biological target: Tyrosine-protein kinase JAK1 (Homo sapiens) (UniProt P23458); assay: Inhibition of human JAK1 JH2 domain assessed as remaining activity at 1 uM by ATP-competition binding assay relative to control; how it was run: as §2
[29] = system: Proto-oncogene tyrosine-protein kinase receptor Ret (Homo sapiens), P07949 [M918T]; assay: Inhibition of human RET M918T assessed as remaining activity at 1 uM by ATP-competition binding assay relative to control; how it was run: as §3

Sequence of RAC-alpha serine/threonine-protein kinase (Homo sapiens) (P31749 whole entry): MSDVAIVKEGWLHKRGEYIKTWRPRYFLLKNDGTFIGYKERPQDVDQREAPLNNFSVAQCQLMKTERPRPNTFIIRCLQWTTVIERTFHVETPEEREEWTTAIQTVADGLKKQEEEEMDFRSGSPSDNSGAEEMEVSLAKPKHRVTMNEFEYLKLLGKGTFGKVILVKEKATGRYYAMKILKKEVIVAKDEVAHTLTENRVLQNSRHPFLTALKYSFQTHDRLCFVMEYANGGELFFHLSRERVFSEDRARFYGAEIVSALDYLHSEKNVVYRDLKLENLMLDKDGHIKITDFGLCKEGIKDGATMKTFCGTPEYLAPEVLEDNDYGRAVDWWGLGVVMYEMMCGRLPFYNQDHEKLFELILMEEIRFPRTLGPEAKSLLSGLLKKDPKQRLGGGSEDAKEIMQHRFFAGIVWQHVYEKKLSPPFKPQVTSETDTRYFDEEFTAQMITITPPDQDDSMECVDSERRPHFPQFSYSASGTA
Sequence of Mast/stem cell growth factor receptor Kit (Homo sapiens), P10721 [L576P] (P10721 whole entry L576P): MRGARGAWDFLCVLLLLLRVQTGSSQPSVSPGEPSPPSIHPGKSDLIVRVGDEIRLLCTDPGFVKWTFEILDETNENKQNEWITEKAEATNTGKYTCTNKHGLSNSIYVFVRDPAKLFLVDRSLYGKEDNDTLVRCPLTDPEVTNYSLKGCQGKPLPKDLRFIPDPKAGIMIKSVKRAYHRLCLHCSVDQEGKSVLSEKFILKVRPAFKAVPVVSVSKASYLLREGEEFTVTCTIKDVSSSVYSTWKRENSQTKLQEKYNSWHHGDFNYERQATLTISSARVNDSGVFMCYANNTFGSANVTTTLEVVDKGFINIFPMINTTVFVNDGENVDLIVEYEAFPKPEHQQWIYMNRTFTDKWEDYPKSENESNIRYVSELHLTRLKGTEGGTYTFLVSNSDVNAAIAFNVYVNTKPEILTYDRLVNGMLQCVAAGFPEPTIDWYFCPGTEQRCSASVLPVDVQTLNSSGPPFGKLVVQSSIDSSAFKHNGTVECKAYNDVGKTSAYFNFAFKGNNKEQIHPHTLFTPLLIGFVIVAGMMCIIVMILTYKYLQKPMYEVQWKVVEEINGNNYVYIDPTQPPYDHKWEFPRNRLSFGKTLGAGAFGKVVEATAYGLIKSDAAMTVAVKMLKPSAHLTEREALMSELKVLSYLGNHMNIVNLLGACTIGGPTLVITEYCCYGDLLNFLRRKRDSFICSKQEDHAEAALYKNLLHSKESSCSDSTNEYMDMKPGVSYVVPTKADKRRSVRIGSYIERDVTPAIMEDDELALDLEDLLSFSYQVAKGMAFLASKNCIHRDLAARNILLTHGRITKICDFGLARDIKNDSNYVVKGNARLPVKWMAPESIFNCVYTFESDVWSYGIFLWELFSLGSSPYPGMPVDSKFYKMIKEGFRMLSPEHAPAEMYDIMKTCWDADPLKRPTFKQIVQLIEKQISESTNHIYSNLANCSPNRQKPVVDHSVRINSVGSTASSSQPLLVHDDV
Sequence of Serine/threonine-protein kinase B-raf (Homo sapiens), P15056 [V600E] (P15056 whole entry V600E): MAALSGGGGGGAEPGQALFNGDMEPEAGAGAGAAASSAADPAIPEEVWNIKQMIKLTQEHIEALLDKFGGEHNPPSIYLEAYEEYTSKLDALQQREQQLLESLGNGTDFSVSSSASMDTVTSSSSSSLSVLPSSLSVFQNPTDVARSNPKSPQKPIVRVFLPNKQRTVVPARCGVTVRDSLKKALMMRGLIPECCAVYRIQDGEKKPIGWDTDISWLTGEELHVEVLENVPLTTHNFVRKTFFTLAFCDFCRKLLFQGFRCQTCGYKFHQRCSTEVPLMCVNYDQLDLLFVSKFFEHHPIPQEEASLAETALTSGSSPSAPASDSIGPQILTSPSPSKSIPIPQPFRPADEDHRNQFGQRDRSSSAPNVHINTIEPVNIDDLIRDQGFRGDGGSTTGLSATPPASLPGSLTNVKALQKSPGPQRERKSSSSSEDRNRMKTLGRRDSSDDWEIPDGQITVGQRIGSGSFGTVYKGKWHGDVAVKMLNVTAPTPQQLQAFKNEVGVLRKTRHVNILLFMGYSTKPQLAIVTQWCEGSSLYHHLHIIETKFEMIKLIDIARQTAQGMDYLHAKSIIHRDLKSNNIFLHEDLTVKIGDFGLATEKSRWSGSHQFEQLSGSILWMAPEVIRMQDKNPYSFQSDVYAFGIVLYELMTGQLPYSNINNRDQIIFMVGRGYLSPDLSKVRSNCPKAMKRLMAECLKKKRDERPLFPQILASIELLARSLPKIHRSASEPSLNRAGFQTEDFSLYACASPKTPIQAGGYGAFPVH
Sequence of Calcium/calmodulin-dependent protein kinase type IV (Homo sapiens) (Q16566 whole entry, the tested form may be a part): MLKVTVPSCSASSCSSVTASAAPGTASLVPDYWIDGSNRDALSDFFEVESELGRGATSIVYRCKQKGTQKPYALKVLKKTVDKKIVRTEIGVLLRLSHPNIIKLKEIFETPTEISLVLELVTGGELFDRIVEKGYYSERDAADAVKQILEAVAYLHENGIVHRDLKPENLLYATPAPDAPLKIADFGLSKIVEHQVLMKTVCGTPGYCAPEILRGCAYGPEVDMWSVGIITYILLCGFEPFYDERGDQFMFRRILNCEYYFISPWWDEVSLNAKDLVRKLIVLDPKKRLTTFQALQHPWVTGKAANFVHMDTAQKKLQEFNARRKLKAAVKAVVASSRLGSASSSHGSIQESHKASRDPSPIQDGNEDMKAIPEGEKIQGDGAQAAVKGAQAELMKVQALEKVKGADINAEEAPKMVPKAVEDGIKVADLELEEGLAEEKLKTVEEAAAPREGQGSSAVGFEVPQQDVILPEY
Sequence of Tyrosine-protein kinase Tec (Homo sapiens) (P42680 whole entry, canonical isoform): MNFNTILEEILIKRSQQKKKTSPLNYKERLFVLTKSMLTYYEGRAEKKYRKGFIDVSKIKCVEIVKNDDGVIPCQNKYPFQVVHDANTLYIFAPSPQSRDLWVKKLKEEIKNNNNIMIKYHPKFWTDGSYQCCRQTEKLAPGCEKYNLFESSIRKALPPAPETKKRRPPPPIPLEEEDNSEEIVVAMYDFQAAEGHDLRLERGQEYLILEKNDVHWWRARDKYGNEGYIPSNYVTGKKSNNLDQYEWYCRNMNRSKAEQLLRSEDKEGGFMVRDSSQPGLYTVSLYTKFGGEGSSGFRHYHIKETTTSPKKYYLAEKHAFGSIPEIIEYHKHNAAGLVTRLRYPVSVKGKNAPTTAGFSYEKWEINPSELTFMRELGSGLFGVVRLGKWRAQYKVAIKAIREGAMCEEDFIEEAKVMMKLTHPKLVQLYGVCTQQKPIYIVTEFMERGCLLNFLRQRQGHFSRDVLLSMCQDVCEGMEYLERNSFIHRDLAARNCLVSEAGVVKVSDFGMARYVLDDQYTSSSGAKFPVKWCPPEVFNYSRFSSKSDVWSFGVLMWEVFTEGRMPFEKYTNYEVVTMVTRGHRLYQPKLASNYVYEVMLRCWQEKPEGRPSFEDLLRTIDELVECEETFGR
Sequence of Tyrosine-protein kinase CSK (Homo sapiens) (P41240 2-450 limits assumed): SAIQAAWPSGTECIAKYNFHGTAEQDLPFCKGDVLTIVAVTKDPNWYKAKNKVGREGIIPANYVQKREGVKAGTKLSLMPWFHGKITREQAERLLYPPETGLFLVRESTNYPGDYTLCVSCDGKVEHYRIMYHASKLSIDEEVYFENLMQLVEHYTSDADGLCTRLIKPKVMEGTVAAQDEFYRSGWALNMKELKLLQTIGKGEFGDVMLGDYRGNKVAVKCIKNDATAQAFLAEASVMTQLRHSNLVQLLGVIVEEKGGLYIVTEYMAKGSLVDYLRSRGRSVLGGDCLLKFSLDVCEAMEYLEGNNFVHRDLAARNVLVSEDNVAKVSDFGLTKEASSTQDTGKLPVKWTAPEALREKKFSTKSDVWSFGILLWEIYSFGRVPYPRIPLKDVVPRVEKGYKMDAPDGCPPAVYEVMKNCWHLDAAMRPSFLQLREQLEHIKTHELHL
Sequence of Serine/threonine-protein kinase TNNI3K (Homo sapiens) (Q59H18 whole entry): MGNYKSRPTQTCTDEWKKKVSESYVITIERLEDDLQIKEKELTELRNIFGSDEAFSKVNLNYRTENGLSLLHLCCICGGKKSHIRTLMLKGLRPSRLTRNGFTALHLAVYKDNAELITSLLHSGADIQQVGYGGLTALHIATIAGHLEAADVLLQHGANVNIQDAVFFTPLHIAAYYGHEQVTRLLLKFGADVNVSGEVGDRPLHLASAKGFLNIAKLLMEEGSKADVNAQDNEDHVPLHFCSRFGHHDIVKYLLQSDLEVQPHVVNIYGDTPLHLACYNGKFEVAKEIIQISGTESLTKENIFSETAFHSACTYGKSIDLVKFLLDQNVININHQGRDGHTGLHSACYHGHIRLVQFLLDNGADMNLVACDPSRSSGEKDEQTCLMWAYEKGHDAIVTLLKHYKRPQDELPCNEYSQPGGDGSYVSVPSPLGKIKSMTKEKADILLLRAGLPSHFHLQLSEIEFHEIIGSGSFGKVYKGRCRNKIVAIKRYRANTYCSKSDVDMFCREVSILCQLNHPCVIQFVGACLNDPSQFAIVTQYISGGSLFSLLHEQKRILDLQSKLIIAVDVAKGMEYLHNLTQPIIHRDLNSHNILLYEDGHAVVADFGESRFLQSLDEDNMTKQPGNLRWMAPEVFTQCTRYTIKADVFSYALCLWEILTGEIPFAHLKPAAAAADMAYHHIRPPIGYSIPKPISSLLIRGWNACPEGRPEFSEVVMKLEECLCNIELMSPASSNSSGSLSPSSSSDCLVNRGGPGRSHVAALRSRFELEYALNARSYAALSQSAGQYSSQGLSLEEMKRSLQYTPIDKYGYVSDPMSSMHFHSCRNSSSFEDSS
Sequence of Serine/threonine-protein kinase 26 (Homo sapiens) (Q9P289 2-416 limits assumed): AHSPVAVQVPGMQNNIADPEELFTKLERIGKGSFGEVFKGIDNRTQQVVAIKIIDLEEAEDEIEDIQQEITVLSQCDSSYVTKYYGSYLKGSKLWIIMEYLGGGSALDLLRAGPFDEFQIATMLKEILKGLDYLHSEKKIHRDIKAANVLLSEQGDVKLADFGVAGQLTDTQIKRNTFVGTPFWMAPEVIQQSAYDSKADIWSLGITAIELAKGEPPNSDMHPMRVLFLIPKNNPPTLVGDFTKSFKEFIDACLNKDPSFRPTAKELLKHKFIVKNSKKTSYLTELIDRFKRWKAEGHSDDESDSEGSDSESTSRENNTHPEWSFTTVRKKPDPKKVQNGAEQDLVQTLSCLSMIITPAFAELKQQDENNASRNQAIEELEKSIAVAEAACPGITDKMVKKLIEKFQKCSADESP

CC#CC(=O)N1CCC[C@H]1c1nc(-c2ccc(C(=O)Nc3ccccn3)cc2)c2c(N)nccn12 [ACALABRUTINIB]
inhibition [1]: Active
Activity [2]: 82%
Activity [3]: 63%
Activity [4]: 100%
Activity [5]: 100%
Activity [6]: 98%
Activity [7]: 88%
Activity [8]: 86%
Activity [9]: 84%
Activity [10]: 94%
Activity [11]: 83%
Activity [12]: 88%
Activity [13]: 94%
Activity [14]: 55%
Activity [15]: 94%
Activity [16]: 93%
Activity [17]: 76%
Activity [18]: 99%
Activity [19]: 79%
Activity [20]: 73%
Activity [21]: 90%
Activity [22]: 93%
Activity [23]: 44%
Activity [24]: 2.1%
Activity [25]: 38%
Activity [26]: 91%
Activity [27]: 91%
Activity [28]: 71%
Activity [29]: 71%
